In ChEMBL document CHEMBL1129666, “Cross-linking and sequence specific alkylation of DNA BY aziridinylquinones. 1. Quinone methides” (J Med Chem, 1996):

Tests used:
[1] = tested on: K562; assay: In vitro cytotoxicity against Human Chronic Leukemia K562 cells; assay type: functional, cell-based
Procedure, shortened: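 600 cells/well exposed to compound for 2 h, growth measured by MTT with absorbance at 540 and 640 nm. Growth inhibition plotted against concentration, triplicate per concentration.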

[2] = tested on: Nucleic Acid; assay: Efficiency at pBR322 DNA interstand cross-linking at 10 uM; assay type: functional; details: Escherichia coli
Procedure, shortened: (§1)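 5'-end-labelled HindIII-linearised pBR322 (~5000 cpm/sample) incubated with compound 2 h at 37 °C, pH 4, in TEA buffer with 2 mM ascorbic acid reduction. Stopped, ethanol-precipitated, denatured 90 °C 2 min in strand separation buffer, run on 0.8% agarose (Tris-acetate, 40 V, 16 h). Autoradiograph densitometry gives percent double-stranded (cross-linked) DNA per lane. Single representative experiment.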

[3] = tested on: Nucleic Acid; assay: Efficiency at pBR322 DNA interstand cross-linking at 100 uM; assay type: functional; details: Escherichia coli; procedure, shortened: as §1

SMILES	IC50 [1] [nM]	Cross linking [2] [%]	Cross linking [3] [%]
CC1=CC(=O)C=CC1=O [Cresoquinone]	2750	0	0
NC1=CC(=O)C(N)=CC1=O	> 25000	0	0
O=C1C=C(N2CC2)C(=O)C=C1N1CC1	9	100	100
CC1=C(C)C(=O)C(C)=C(C)C1=O [DUROQUINONE]	> 50000	0	0
CC1=CC(=O)C(N2CC2)=C(C)C1=O	1200	3	9
CCCC1=CC(=O)C(N2CC2)=CC1=O	600	2.2	13.2
CC1=CC(=O)C(C)=C(C)C1=O	3600	0	0
CC1=CC(=O)C(N2CC2)=CC1=O	100	12.2	81
CC1=CC(=O)C(N)=CC1=O	> 15000	0	0
O=C1C=C(N2CCC2)C(=O)C=C1N1CCC1	> 40000	0	0
CCC1=CC(=O)C(N2CC2)=CC1=O	600	6.9	57.1
CC1=C(C)C(=O)C(N2CC2)=CC1=O	1300	1.2	4.7
CC1=C(C)C(=O)C=CC1=O	1400	0	0
CC1=CC(=O)C=C(C)C1=O	1250	0	0
CC1=CC(=O)C(N2CCC2)=CC1=O	> 25000	0	0
